Test results: ChEMBL document CHEMBL5058577, “EUbOPEN Chemogenomics Library 2 (Multiplex)” (2022)

Tested on: Fibroblast
Assay: Multiplex assay against human fibroblast
Type: toxicity, cell-based
How it was run: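 Cells were classed with CellPathfinder machine-learning gating, first as Hoechst high-intensity objects or normal cells, then (normal cells) as healthy, pyknosed or fragmented nuclei, and finally (pyknosed cells) as mitotic or apoptotic. Staining of live cells at seeding used Hoechst33342, BioTracker Green Microtubule Cytoskeleton Dye, MitoTracker Red and Annexin V Alexa Fluor 680, with imaging on a CQ1 microscope at 37°C and 5% CO2 after compound addition. Tubulin, mitochondrial-mass and membrane-permeability phenotypes are per cents of healthy-nucleus cells.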

[1] = 12 h, 1 µM, compound concentration 1 uM, replicate 1
[2] = 12 h, 1 µM, compound concentration 1 uM, replicate 2
[3] = 12 h, 10 µM, compound concentration 10 uM, replicate 1
[4] = 12 h, 10 µM, compound concentration 10 uM, replicate 2
[5] = 24 h, 1 µM, compound concentration 1 uM, replicate 1
[6] = 24 h, 1 µM, compound concentration 1 uM, replicate 2
[7] = 24 h, 10 µM, compound concentration 10 uM, replicate 1
[8] = 24 h, 10 µM, compound concentration 10 uM, replicate 2
[9] = 48 h, 1 µM, compound concentration 1 uM, replicate 1
[10] = 48 h, 1 µM, compound concentration 1 uM, replicate 2
[11] = 48 h, 10 µM, compound concentration 10 uM, replicate 1
[12] = 48 h, 10 µM, compound concentration 10 uM, replicate 2

In the case of `CC(C)(C)c1ccc(S(=O)(=O)Nc2ccc(Cl)cc2C(=O)c2cc[n+]([O-])cc2)cc1` [VERCIRNON], the “Population Apoptotic (%)” value [1] is reported as 63%, the “Population Fragmented Nuclei (%)” value [1] is reported as 19% and the “Population Healthy Nuclei (%)” value [1] is reported as 65%. The “Population Hoechst High Intensity Objects (%)” value [1] was 2%, the “Population Membrane Permeable-Phenotype (%)” value [1] was 1% and the “Population Mitochondria Different-Phenotype (%)” value [1] was 3%. The “Population Mitotic Cells (%)” value [1] was 36%, the “Population Normal (%)” value [1] was 97% and the “Population Pyknosed Nuclei (%)” value [1] was 15%. The “Population Tubulin-Different-Phenotype (%)” value [1] was 20%, the “Total Cell Count” value [1] was 148 and the “Population Apoptotic (%)” value [2] was 50%. For the same molecule, the “Population Fragmented Nuclei (%)” value [2] was 27%, the “Population Healthy Nuclei (%)” value [2] was 46% and the “Population Hoechst High Intensity Objects (%)” value [2] was 7%. The “Population Membrane Permeable-Phenotype (%)” value [2] was 6%, the “Population Mitochondria Different-Phenotype (%)” value [2] was 1% and the “Population Mitotic Cells (%)” value [2] was 50%. The “Population Normal (%)” value [2] was 92%, the “Population Pyknosed Nuclei (%)” value [2] was 25% and the “Population Tubulin-Different-Phenotype (%)” value [2] was 41%. The “Total Cell Count” value [2] was 152, the “Population Apoptotic (%)” value [3] was 59% and the “Population Fragmented Nuclei (%)” value [3] was 14%. The “Population Healthy Nuclei (%)” value [3] was 64%, the “Population Hoechst High Intensity Objects (%)” value [3] was 3% and the “Population Membrane Permeable-Phenotype (%)” value [3] was 3%. The “Population Mitochondria Different-Phenotype (%)” value [3] was 1%, the “Population Mitotic Cells (%)” value [3] was 40% and the “Population Normal (%)” value [3] was 96%. The “Population Pyknosed Nuclei (%)” value [3] was 21%, the “Population Tubulin-Different-Phenotype (%)” value [3] was 46% and the “Total Cell Count” value [3] was 107. For the same molecule, the “Population Apoptotic (%)” value [4] was 48%, the “Population Fragmented Nuclei (%)” value [4] was 30% and the “Population Healthy Nuclei (%)” value [4] was 44%. For the same molecule, the “Population Hoechst High Intensity Objects (%)” value [4] was 5%, the “Population Membrane Permeable-Phenotype (%)” value [4] was 8% and the “Population Mitochondria Different-Phenotype (%)” value [4] was 10%. For the same molecule, the “Population Mitotic Cells (%)” value [4] was 51%, the “Population Normal (%)” value [4] was 94% and the “Population Pyknosed Nuclei (%)” value [4] was 25%. The “Population Tubulin-Different-Phenotype (%)” value [4] was 66%, the “Total Cell Count” value [4] was 114 and the “Population Apoptotic (%)” value [5] was 55%. The “Population Fragmented Nuclei (%)” value [5] was 23%, the “Population Healthy Nuclei (%)” value [5] was 62% and the “Population Hoechst High Intensity Objects (%)” value [5] was 0%. For the same molecule, the “Population Membrane Permeable-Phenotype (%)” value [5] was 4%, the “Population Mitochondria Different-Phenotype (%)” value [5] was 1% and the “Population Mitotic Cells (%)” value [5] was 45%. For the same molecule, the “Population Normal (%)” value [5] was 99%, the “Population Pyknosed Nuclei (%)” value [5] was 14% and the “Population Tubulin-Different-Phenotype (%)” value [5] was 27%. The “Total Cell Count” value [5] was 141, the “Population Apoptotic (%)” value [6] was 54% and the “Population Fragmented Nuclei (%)” value [6] was 25%. For the same molecule, the “Population Healthy Nuclei (%)” value [6] was 57%, the “Population Hoechst High Intensity Objects (%)” value [6] was 7% and the “Population Membrane Permeable-Phenotype (%)” value [6] was 7%. The “Population Normal (%)” value [6] was 92%, the “Population Pyknosed Nuclei (%)” value [6] was 16% and the “Population Tubulin-Different-Phenotype (%)” value [6] was 40%. For the same molecule, the “Total Cell Count” value [6] was 142, the “Population Apoptotic (%)” value [7] was 66% and the “Population Fragmented Nuclei (%)” value [7] was 16%. The “Population Healthy Nuclei (%)” value [7] was 66%, the “Population Hoechst High Intensity Objects (%)” value [7] was 1% and the “Population Membrane Permeable-Phenotype (%)” value [7] was 4%. The “Population Mitochondria Different-Phenotype (%)” value [7] was 2%, the “Population Mitotic Cells (%)” value [7] was 33% and the “Population Normal (%)” value [7] was 98%. For the same molecule, the “Population Pyknosed Nuclei (%)” value [7] was 16%, the “Population Tubulin-Different-Phenotype (%)” value [7] was 40% and the “Total Cell Count” value [7] was 114. The “Population Apoptotic (%)” value [8] was 41%, the “Population Fragmented Nuclei (%)” value [8] was 32% and the “Population Healthy Nuclei (%)” value [8] was 42%. The “Population Hoechst High Intensity Objects (%)” value [8] was 0%, the “Population Membrane Permeable-Phenotype (%)” value [8] was 21% and the “Population Mitochondria Different-Phenotype (%)” value [8] was 9%. The “Population Mitotic Cells (%)” value [8] was 58%, the “Population Normal (%)” value [8] was 99% and the “Population Pyknosed Nuclei (%)” value [8] was 24%. For the same molecule, the “Population Tubulin-Different-Phenotype (%)” value [8] was 82%, the “Total Cell Count” value [8] was 120 and the “Population Apoptotic (%)” value [9] was 61%. For the same molecule, the “Population Fragmented Nuclei (%)” value [9] was 29%, the “Population Healthy Nuclei (%)” value [9] was 58% and the “Population Hoechst High Intensity Objects (%)” value [9] was 1%. The “Population Membrane Permeable-Phenotype (%)” value [9] was 1%, the “Population Mitochondria Different-Phenotype (%)” value [9] was 1% and the “Population Mitotic Cells (%)” value [9] was 38%. For the same molecule, the “Population Normal (%)” value [9] was 98%, the “Population Pyknosed Nuclei (%)” value [9] was 12% and the “Population Tubulin-Different-Phenotype (%)” value [9] was 25%. For the same molecule, the “Total Cell Count” value [9] was 151, the “Population Apoptotic (%)” value [10] was 62% and the “Population Fragmented Nuclei (%)” value [10] was 32%. For the same molecule, the “Population Healthy Nuclei (%)” value [10] was 55%, the “Population Hoechst High Intensity Objects (%)” value [10] was 6% and the “Population Membrane Permeable-Phenotype (%)” value [10] was 6%. For the same molecule, the “Population Mitochondria Different-Phenotype (%)” value [10] was 9%, the “Population Mitotic Cells (%)” value [10] was 37% and the “Population Normal (%)” value [10] was 93%. For the same molecule, the “Population Pyknosed Nuclei (%)” value [10] was 11%, the “Population Tubulin-Different-Phenotype (%)” value [10] was 37% and the “Total Cell Count” value [10] was 145. The “Population Apoptotic (%)” value [11] was 62%, the “Population Fragmented Nuclei (%)” value [11] was 22% and the “Population Healthy Nuclei (%)” value [11] was 64%. For the same molecule, the “Population Hoechst High Intensity Objects (%)” value [11] was 2%, the “Population Membrane Permeable-Phenotype (%)” value [11] was 1% and the “Population Mitochondria Different-Phenotype (%)” value [11] was 0%. The “Population Mitotic Cells (%)” value [11] was 37%, the “Population Normal (%)” value [11] was 97% and the “Population Pyknosed Nuclei (%)” value [11] was 13%. The “Population Tubulin-Different-Phenotype (%)” value [11] was 38%, the “Total Cell Count” value [11] was 120 and the “Population Apoptotic (%)” value [12] was 46%. For the same molecule, the “Population Fragmented Nuclei (%)” value [12] was 42%, the “Population Healthy Nuclei (%)” value [12] was 46% and the “Population Hoechst High Intensity Objects (%)” value [12] was 4%. The “Population Membrane Permeable-Phenotype (%)” value [12] was 16%, the “Population Mitochondria Different-Phenotype (%)” value [12] was 12% and the “Population Mitotic Cells (%)” value [12] was 53%. For the same molecule, the “Population Normal (%)” value [12] was 95%, the “Population Pyknosed Nuclei (%)” value [12] was 11% and the “Population Tubulin-Different-Phenotype (%)” value [12] was 72%. The “Total Cell Count” value [12] was 122.
